This note sets out measurements from PMC2883171 (Organic & biomolecular chemistry, 2008).

For series [1], the target named is T1, soybean lipoxygenase-1 (sLO-1) (Glycine max, UniProt P08170).
T1 sequence (P08170 1-839): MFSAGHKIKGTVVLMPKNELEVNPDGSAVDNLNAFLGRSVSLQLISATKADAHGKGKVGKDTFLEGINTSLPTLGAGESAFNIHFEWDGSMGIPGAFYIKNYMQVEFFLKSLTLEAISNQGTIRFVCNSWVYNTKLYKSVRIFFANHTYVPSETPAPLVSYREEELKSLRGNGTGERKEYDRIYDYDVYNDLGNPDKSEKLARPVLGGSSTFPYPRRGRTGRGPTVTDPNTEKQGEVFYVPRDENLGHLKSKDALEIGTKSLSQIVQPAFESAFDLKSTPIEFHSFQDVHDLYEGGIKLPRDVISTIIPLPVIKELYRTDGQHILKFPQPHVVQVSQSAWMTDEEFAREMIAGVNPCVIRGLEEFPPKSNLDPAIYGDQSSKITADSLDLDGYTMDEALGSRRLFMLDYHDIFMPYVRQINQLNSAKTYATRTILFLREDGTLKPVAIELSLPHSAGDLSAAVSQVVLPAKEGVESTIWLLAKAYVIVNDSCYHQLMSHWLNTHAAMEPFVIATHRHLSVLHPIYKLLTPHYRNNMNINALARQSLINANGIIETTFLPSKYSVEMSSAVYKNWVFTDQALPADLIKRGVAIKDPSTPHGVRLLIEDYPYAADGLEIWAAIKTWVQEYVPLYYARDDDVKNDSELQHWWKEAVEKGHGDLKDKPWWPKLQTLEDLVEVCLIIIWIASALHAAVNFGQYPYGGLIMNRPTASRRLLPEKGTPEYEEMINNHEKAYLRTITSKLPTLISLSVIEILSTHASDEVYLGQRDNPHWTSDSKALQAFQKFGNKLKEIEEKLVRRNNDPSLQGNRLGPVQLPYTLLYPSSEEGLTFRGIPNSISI
The experiment in a line: Kinetic inhibition assay of sLO-1. In kind it is biochemical.

Series [2] deals with T2, human reticulocyte 15-lipoxygenase-1 (15-hLO-1) (Homo sapiens, UniProt P16050).
T2 sequence (P16050 1-662): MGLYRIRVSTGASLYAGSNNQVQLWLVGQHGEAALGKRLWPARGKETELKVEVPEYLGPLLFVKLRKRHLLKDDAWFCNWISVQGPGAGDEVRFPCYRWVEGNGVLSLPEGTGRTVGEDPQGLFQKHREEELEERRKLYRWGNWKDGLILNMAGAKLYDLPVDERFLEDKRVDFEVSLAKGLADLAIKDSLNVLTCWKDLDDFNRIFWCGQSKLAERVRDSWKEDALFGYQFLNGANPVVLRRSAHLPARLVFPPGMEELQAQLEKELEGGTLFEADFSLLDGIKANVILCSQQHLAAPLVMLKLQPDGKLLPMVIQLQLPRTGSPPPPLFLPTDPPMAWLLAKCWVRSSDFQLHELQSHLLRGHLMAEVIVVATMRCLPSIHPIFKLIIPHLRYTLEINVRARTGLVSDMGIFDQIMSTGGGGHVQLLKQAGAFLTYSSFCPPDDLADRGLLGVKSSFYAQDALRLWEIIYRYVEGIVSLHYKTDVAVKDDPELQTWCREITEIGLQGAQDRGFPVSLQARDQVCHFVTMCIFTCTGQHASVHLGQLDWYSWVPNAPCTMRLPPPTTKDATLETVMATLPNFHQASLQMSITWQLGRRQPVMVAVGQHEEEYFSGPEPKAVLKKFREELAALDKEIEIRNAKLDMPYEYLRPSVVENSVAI
As to the kind of experiment: Kinetic inhibition assay of 15-hLO-1. In kind it is biochemical. The conditions noted are these: for Ki: Kis; for Ki / Kii: noncompetitive.

Series [3] has as its target T3, human platelet 12-lipoxygenase (12-hLO) (Homo sapiens, UniProt P18054).
T3 sequence (P18054 1-663): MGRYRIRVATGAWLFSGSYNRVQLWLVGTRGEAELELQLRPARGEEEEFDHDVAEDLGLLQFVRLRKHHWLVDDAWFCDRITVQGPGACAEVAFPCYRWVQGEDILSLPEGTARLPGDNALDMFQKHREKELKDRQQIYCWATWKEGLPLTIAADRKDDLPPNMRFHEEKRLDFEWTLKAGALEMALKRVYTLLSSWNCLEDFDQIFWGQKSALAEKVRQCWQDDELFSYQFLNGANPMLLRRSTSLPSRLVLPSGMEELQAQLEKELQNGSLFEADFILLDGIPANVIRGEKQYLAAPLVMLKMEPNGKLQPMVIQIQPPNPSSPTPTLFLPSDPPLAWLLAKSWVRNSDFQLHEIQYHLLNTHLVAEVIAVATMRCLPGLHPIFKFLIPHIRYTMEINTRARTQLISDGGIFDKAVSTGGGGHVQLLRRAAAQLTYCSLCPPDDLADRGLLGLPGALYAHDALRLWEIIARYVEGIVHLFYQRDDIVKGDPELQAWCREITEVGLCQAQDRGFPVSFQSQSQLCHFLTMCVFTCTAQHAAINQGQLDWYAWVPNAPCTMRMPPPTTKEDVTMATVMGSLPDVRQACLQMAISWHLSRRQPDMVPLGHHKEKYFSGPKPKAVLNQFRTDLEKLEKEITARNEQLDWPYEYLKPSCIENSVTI
As to the kind of experiment: Kinetic inhibition assay of 12-hLO. The class given is biochemical.

Series [4] concerns the target T4, 15-hLO-1 (Homo sapiens, UniProt P16050).
T4 sequence (P16050 1-662): T2 sequence (P16050 1-662)
The experiment in a line: HPLC analysis of product distribution, 15-hLO-1. The class given is biochemical. The conditions noted are these: AA 15 µM, inhibitor at 5 × Ki, HEPES pH 7.5; error in parentheses. In short, it runs like this: (§1)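 Reaction was followed at 235 nm and products isolated after 15 min. Products were resolved by isocratic reverse-phase HPLC (55% A/45% B) against authentic HETE standards, with 8- and 12-HETE coeluting.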

The target in series [5] is T5, 12-hLO (Homo sapiens, UniProt P18054).
T5 sequence (P18054 1-663): T3 sequence (P18054 1-663)
As to the kind of experiment: HPLC analysis of product distribution, 12-hLO. In kind it is biochemical. The following applies: AA 15 µM, inhibitor at 5 × Ki, HEPES pH 7.5; error in parentheses. In short, it runs like this: as §1

Series [6] has as its target T6, sLO-1 (Glycine max, UniProt P08170).
T6 sequence (P08170 1-839): T1 sequence (P08170 1-839)
The experiment in a line: HPLC analysis of product regioselectivity, sLO-1. The conditions noted are these: exclusive product 13-HPODE, no 9-HPODE, with and without inhibitor. The class given is biochemical, soybean.

In series [7] the target is T6, sLO-1. The experiment in a line: Incubation of thiaLAs with sLO-1 as possible substrates. In kind it is biochemical, soybean. The following applies: over the course of one hour.
For series [8], the target named is T6, sLO-1. The experiment in a line: Consumption of the inhibitor under turnover conditions with 13-HPODE. In kind it is biochemical, soybean. The following applies: enzyme, AA and 13-HPODE, 1 hour, HPLC.
Substrate in series [9]: CCCCC/C=C\C/C=C\C/C=C\C/C=C\CCCC(=O)O
As to the kind of experiment: Kinetic inhibition assay of sLO-1. In kind it is biochemical, soybean.

[10] abbreviates: Ki (competitive inhibition), substrate linoleic acid, pH 10.0.
Where [11] appears, read: substrate linoleic acid, pH 10.0.
Setting [12] is: substrate LA, pH 7.5, 13-HPODE activator.

Where “and” joins values, the source holds several entries; their conditions need not be identical. Equal values may be shown once.

As to `CCCCC/C=C\C/C=C\CCCCCCCC(=O)O` [LA, linoleic acid, reference compound], the Km in [1] (read-out: Km for linoleic acid with sLO-1, pH 10.0) was determined as 28 ± 5 µM; in series [2] (read-out: Km with 15-hLO-1, substrate itself, 13-HPODE activator), 6.2 ± 0.9 µM.

For the molecule `CCCCC/C=C\S/C=C\CCCCCCCC(=O)O` [Compound 11-thiaLA, 11-Thialinoleic acid], the Ki in [1] (setting [10]) is 22 µM; in [1] (Kis, substrate arachidonic acid, pH 7.5, 13-HPODE activator, noncompetitive), 45.6 ± 11.1 µM; in series [1] (Kis, substrate arachidonic acid, pH 10.0, 13-HPODE activator, noncompetitive), 48.5 µM and 48 µM; in series [2] (substrate AA, 13-HPODE activator) it was 11.4 µM; in series [2] (setting [12]), 20.1 µM; in series [3], 2500 nM. In addition, the “Mode of inhibition in the presence of activator” value in series [1] (oxidation of LA, 13-HPODE present) is given as “competitive inhibition”; in [3] (oxidation of AA, 13-HPODE (16 µM) present), “competitive inhibition”. The Mode of inhibition entry in series [1] (substrate AA, pH 10.0 and pH 7.5, 13-HPODE activator) is recorded as “noncompetitive inhibition”; in series [1] (setting [11]), “competitive inhibition”; in series [2] (AA as substrate) it was “noncompetitive inhibitor”; in series [2] (with respect to LA) it was “noncompetitive inhibitor”; in series [3] (AA as substrate), “competitive inhibitor”. Further, the Kii in series [1] (substrate arachidonic acid, pH 7.5, 13-HPODE activator, noncompetitive) is given as 38.2 ± 5.4 µM; in series [1] (substrate arachidonic acid, pH 10.0, 13-HPODE activator, noncompetitive), 36.0 ± 4.0 µM; in series [2] (substrate AA, 13-HPODE activator, listed as 11-ThiaLA), 18.1 ± 2.0 µM; in [2] (substrate AA, 13-HPODE activator, listed as 11-Thialinoleic acid), 18.1 µM; in [2] (setting [12]), 20.0 ± 1.4 µM. Further, the “Ki for 12-hLO smaller than for sLO-1 (LA)” value in [3] (compared with Ki for oxidation of LA by sLO-1) was “approximately 10 fold”. Further, the “8-/12-HETE (%)” value was 16 (3) % in series [4] and 93 (1) % in series [5]. The “11-HETE (%)” value in [4] is 5 (1) %; in series [5], 2 (1) %. Besides, the “15-HETE (%)” value in series [4] is reported as 79 (3) %; in series [5], 5 (1) %. The “Effect on product regioselectivity of sLO-1” value in series [6] is listed as “did not affect the product regioselectivity”. In addition, the “Activity as substrate on incubation with sLO-1” value in series [7] was “did not result in any appreciable activity”. In addition, the “Conversion of the inhibitor under turnover conditions” value in series [8] was “no discernable conversion”.

Turning to `CCCCS/C=C\C/C=C\CCCCCCCC(=O)O` [Compound 14-thiaLA, 14-Thialinoleic acid], the Ki in series [1] (setting [10]) amounted to 35 µM. For the same molecule, the Mode of inhibition entry in series [1] (setting [11]) is “competitive inhibition”. The “Substrate or inhibitor behaviour with 12-hLO” value in series [3] (AA as substrate) is reported as “neither a substrate nor an inhibitor”. Also, the “Activity as substrate on incubation with sLO-1” value in series [7] is recorded as “did not result in any appreciable activity”. Also, the “Conversion of the inhibitor under turnover conditions” value in series [8] is given as “oxidized to a small extent”.

B1: soybean lipoxygenase-1 (sLO-1) (Glycine max) (protein)
chain: T1 sequence (P08170 1-839)
As to B1, the Km amounted to 31.7 ± 3.5 µM in [9] (other: pH 7.5, 13-HPODE activator, pH 7.5) and 15.1 ± 1.5 µM in series [9] (other: pH 10.0, 13-HPODE activator, pH 10.0).

What is called Km is the concentration of substrate that gives half-maximal velocity. A word on the Ki: it is a dissociation constant, usually derived from enzyme kinetics or from competition with a known ligand. Low values mean higher affinity, high ones lower affinity.
